Reference: ChEMBL document CHEMBL2417552, “Screen of pseudopeptidic inhibitors of human sirtuins 1-3: two lead compounds with antiproliferative effects in cancer cells” (J Med Chem, 2013)

Key:
[1] = biological target: T1, NAD-dependent protein deacetylase sirtuin-2 (Homo sapiens) (UniProt Q8IXJ6); experiment: Inhibition of human recombinant GST-tagged SIRT2 using KI179 as substrate at 50 uM preincubated for 5 mins followed by enzyme addition measured after 1 hr by fluorescence assay relative to control
T1 sequence (whole entry): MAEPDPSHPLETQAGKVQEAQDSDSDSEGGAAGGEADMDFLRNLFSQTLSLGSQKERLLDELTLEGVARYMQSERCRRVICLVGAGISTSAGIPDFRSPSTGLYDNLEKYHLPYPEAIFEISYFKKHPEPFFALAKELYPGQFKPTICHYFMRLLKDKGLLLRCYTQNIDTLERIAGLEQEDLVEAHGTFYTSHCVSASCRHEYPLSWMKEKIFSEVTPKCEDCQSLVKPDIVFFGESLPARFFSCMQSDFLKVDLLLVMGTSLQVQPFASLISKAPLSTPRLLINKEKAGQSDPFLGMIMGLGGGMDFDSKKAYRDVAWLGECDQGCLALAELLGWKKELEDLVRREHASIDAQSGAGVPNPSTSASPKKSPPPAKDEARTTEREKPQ
Procedure, shortened: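 Recombinant GST-SIRT2, Fluor de Lys assay in SIRT assay buffer. Acetylated peptide KI179 at 0.7 Km (Km 198 µM) and NAD+ at 0.9 Km (reported Km 547 µM). Buffer, substrate, NAD+ and compound in DMSO preincubated 5 min at room temperature. Enzyme added to start; 1 h at 37 °C. Developer with 2 mM nicotinamide added; 45 min at 37 °C; fluorescence read. Mean ± SD, ≥3 experiments.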

[2] = biological target: T2, NAD-dependent protein deacetylase sirtuin-3, mitochondrial (Homo sapiens) (UniProt Q9NTG7); conditions: at 50 µM;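 also: recombinant His-tagged human SIRT3 with KI179 substrate, fluorescence read after 1 h, inhibition expressed relative to control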
T2 sequence (whole entry): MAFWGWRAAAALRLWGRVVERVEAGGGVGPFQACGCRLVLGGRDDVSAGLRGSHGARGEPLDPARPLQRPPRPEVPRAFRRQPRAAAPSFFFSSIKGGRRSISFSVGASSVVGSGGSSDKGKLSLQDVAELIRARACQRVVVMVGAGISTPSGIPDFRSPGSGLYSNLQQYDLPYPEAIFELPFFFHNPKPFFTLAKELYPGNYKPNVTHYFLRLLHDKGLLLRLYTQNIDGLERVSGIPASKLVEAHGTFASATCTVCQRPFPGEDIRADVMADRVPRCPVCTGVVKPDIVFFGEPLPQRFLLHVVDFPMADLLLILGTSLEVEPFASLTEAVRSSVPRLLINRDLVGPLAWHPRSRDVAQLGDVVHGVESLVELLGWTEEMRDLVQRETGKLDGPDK

[3] = biological target: T3, NAD-dependent protein deacetylase sirtuin-1 (Homo sapiens) (UniProt Q96EB6); conditions: at 50 µM;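 also: recombinant GST-tagged human SIRT1 enzyme assay with KI177 substrate, fluorescence read 1 h after enzyme addition, inhibition expressed relative to control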
T3 sequence (whole entry): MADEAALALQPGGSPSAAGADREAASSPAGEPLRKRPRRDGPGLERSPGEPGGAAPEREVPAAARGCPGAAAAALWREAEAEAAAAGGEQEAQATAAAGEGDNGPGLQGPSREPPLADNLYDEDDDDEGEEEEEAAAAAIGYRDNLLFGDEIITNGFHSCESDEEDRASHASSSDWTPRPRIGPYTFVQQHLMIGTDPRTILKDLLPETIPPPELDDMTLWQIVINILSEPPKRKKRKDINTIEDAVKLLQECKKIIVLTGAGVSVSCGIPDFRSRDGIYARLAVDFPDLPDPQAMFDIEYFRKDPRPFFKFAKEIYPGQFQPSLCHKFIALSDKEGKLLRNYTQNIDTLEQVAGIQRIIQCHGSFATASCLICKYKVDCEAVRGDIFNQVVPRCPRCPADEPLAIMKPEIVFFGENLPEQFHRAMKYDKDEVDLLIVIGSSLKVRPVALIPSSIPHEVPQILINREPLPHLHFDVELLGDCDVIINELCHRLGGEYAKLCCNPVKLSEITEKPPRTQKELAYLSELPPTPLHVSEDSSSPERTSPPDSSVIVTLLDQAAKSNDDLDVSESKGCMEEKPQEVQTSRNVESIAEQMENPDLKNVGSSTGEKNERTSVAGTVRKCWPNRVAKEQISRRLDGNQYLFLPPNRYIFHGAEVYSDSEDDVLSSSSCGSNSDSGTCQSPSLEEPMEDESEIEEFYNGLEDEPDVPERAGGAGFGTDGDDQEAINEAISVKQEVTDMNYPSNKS

Row | SMILES | inhibition [1] | inhibition [2] | inhibition [3]
1 | CC(=S)NCCCC[C@H](NC(=O)CCc1ccccc1F)C(=O)Nc1cccnc1 | 74% | 72% | 94%
2 | CC(=S)NCCCC[C@H](NC(=O)CCc1cccnc1)C(=O)Nc1ccccc1 | 39% | 44% | 82%
3 | CC(=S)NCCCC[C@H](NC(=O)OC(C)(C)C)C(=O)NCC(=O)c1ccccc1 | 87% | 63% | 91%
4 | CC(=S)NCCCC[C@H](NC(=O)CCCCCc1ccccc1)C(=O)NCC(=O)c1ccccc1 | 83% | 82% | 98%
5 | CC(=S)NCCCC[C@H](NC(=O)CCCCCCc1ccccc1)C(=O)NCc1ccccc1 | 74% | 87% | 99%
6 | CC(=S)NCCCC[C@H](NC(=O)[C@@H]1CCCN1C(=O)OC(C)(C)C)C(=O)NCC(=O)c1ccccc1 | 95% | 76% | 97%
7 | CC(=S)NCCCC[C@H](NC(=O)CN(C)C)C(=O)Nc1ccccc1 | 18% | 16% | 62%
8 | CC(=S)NCCCC[C@H](NC(=O)[C@@H]1CCCN1C(=O)OC(C)(C)C)C(=O)NCCc1cccnc1 | 49% | 68% | 66%
9 | CC(=S)NCCCC[C@H](NC(=O)OCc1ccccc1)C(=O)NCCc1c[nH]c2ccc(OCc3ccccc3)cc12 | 79% | 68% | 87%
10 | CC(=S)NCCCC[C@H](NC(=O)OC(C)(C)C)C(=O)NCCc1cccnc1 | 28% | 24% | 41%
11 | CC(=S)NCCCC[C@H](NC(=O)[C@@H]1C[C@@H](O)CN1C(=O)OCc1ccccc1)C(=O)Nc1ccccc1 | 54% | 69% | 90%
12 | CC(=S)NCCCC[C@H](NC(=O)[C@@H]1CCCN1)C(=O)Nc1ccccc1 | 13% | 19% | 86%
13 | CC(=S)NCCCC[C@H](NC(=O)[C@@H]1CCCN1C(=O)OC(C)(C)C)C(=O)Nc1ccccc1 | 44% | 45% | 80%
14 | CC(=S)NCCCC[C@H](NC(=O)CCc1ccccc1)C(=O)Nc1cccnc1 | 21% | 39% | 83%
15 | CC(=S)NCCCC[C@H](NC(=O)CCc1cccnc1)C(=O)NCC(=O)c1ccccc1 | 58% | 62% | 95%
16 | CC(=S)NCCCC[C@H](NC(=O)C[C@@H]1NC(=O)[C@H](Cc2ccccc2)NC1=O)C(=O)NCC(=O)c1ccccc1 | 73% | 61% | 96%

Other lines, results leading:

Row | inhibition [1] | inhibition [2] | inhibition [3] | SMILES
17 | 67% | 71% | 91% | CC(=S)NCCCC[C@H](NC(=O)OCc1ccccc1)C(=O)NCc1ccccc1
18 | 87% | 93% | 97% | CC(=S)NCCCC[C@H](NC(=O)[C@@H]1C[C@@H](O)CN1C(=O)OCc1ccccc1)C(=O)NCc1ccccc1
19 | 81% | 62% | 83% | CC(=S)NCCCC[C@H](NC(=O)OCc1ccccc1)C(=O)Nc1ccccc1
20 | 65% | 68% | 96% | CC(=S)NCCCC[C@H](NC(=O)CCc1ccccc1)C(=O)NCC(=O)c1ccccc1
21 | 72% | 77% | 91% | CC(=S)NCCCC[C@H](NC(=O)OCc1ccccc1)C(=O)NCC(N)=O
22 | 52% | 41% | 72% | CC(=S)NCCCC[C@H](NC(=O)OCc1ccccc1)C(=O)NCCc1ccccc1
23 | 94% | 74% | 97% | CC(=S)NCCCC[C@H](NC(=O)OCc1ccccc1)C(=O)NCC(=O)c1ccccc1
24 | 54% | 45% | 77% | CC(=S)NCCCC[C@H](NC(=O)OCc1ccccc1)C(=O)NCC(O)c1ccccc1 (some centres not stated)
25 | 70% | 59% | 84% | CC(=S)NCCCC[C@H](NC(=O)OCc1ccccc1)C(=O)Nc1cccnc1
26 | 86% | 85% | 96% | CC(=S)NCCCC[C@H](NC(=O)OCc1ccccc1)C(=O)N[C@@H](C)C(N)=O
27 | 76% | 72% | 98% | CC(=S)NCCCC[C@H](NC(=O)CCCc1ccccc1)C(=O)NCC(=O)c1ccccc1
28 | 71% | 84% | 100% | CC(=S)NCCCC[C@H](NC(=O)CCCCCc1ccccc1)C(=O)NCc1ccccc1
29 | 61% | 46% | 85% | CC(=S)NCCCC[C@H](NC(=O)OCc1ccccc1)C(=O)NCCc1c[nH]c2ccccc12
